In ChEMBL document CHEMBL1949585, “Design, synthesis and evaluation of telomerase inhibitory, hTERT repressing, and anti-proliferation activities of symmetrical 1,8-disubstituted amidoanthraquinones” (Eur J Med Chem, 2012):

Tests used:
Type in all cases: functional
[1] = tested on: RPMI-8226; assay: Cytotoxicity against human RPMI8226 cells assessed as cell growth at 10 uM relative to control; settings: read-out: Activity
In short: (§1)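 Single-concentration screen in the NCI 60 human tumour cell line panel covering nine cancer types. Values are the mean growth percentage of compound-treated cells, with untreated control cells set as 100%.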

[2] = tested on: HOP-62; assay: Cytotoxicity against human HOP62 cells assessed as cell growth at 10 uM relative to control; settings: read-out: Activity; in short: as §1
[3] = tested on: NCI-H23; assay: Cytotoxicity against human NCI-H23 cells assessed as cell growth at 10 uM relative to control; settings: read-out: Activity; in short: as §1
[4] = tested on: NCI-H522; assay: Cytotoxicity against human NCI-H522 cells assessed as cell growth at 10 uM relative to control; settings: read-out: Activity; in short: as §1
[5] = tested on: COLO 205; assay: Cytotoxicity against human COLO205 cells assessed as cell growth at 10 uM relative to control; settings: read-out: Activity; in short: as §1
[6] = tested on: HCT-116; assay: Cytotoxicity against human HCT116 cells assessed as cell growth at 10 uM relative to control; settings: read-out: Activity; in short: as §1
[7] = tested on: HT-29; assay: Cytotoxicity against human HT-29 cells assessed as cell growth at 10 uM relative to control; settings: read-out: Activity; in short: as §1
[8] = tested on: SW-620; assay: Cytotoxicity against human SW620 cells assessed as cell growth at 10 uM relative to control; settings: read-out: Activity
In short: (§2)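 Run in the NCI 60-cell human tumour panel. Cells were exposed to 10 µM compound, and growth was given as a percentage of untreated control cells set to 100%.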

[9] = tested on: MDA-MB-468; assay: Cytotoxicity against human MDA-MB-468 cells assessed as cell growth at 10 uM relative to control; settings: read-out: Activity; in short: as §1
[10] = tested on: OVCAR-3; assay: Cytotoxicity against human OVCAR3 cells assessed as cell growth at 10 uM relative to control; settings: read-out: Activity; in short: as §1
[11] = tested on: OVCAR-4; assay: Cytotoxicity against human OVCAR4 cells assessed as cell growth at 10 uM relative to control; settings: read-out: Activity; in short: as §1
[12] = tested on: OVCAR-8; assay: Cytotoxicity against human OVCAR8 cells assessed as cell growth at 10 uM relative to control; settings: read-out: Activity; in short: as §1
[13] = Cytotoxicity against human 786-O cells assessed as cell growth at 10 uM relative to control; settings: 786-0, read-out: Activity; in short: as §1
[14] = tested on: CAKI-1; assay: Cytotoxicity against human CAKI-1 cells assessed as cell growth at 10 uM relative to control; settings: read-out: Activity; in short: as §1
[15] = tested on: M14; assay: Cytotoxicity against human M14 cells assessed as cell growth at 10 uM relative to control; settings: read-out: Activity; in short: as §1
[16] = tested on: SK-MEL-2; assay: Cytotoxicity against human SK-MEL-2 cells assessed as cell growth at 10 uM relative to control; settings: read-out: Activity; in short: as §1
[17] = tested on: SK-MEL-28; assay: Cytotoxicity against human SK-MEL-28 cells assessed as cell growth at 10 uM relative to control; settings: read-out: Activity; in short: as §1
[18] = tested on: SF-295; assay: Cytotoxicity against human SF295 cells assessed as cell growth at 10 uM relative to control; settings: read-out: Activity; in short: as §1
[19] = tested on: SF-539; assay: Cytotoxicity against human SF539 cells assessed as cell growth at 10 uM relative to control; settings: read-out: Activity; in short: as §1
[20] = tested on: U-251; assay: Cytotoxicity against human U251 cells assessed as cell growth at 10 uM relative to control; settings: read-out: Activity; in short: as §2
[21] = tested on: RPMI-8226; assay: Growth inhibition of human RPMI8226 cells at 10 uM relative to control; settings: read-out: GI; in short: as §2
[22] = tested on: SR; assay: Cytotoxicity against human SR cells assessed as cell growth at 10 uM relative to control; settings: read-out: Activity; in short: as §2

Row | SMILES | growth at 10 µM [1] [%] | growth at 10 µM [2] [%] | growth at 10 µM [3] [%] | growth at 10 µM [4] [%] | growth at 10 µM [5] [%] | growth at 10 µM [6] [%] | growth at 10 µM [7] [%] | growth at 10 µM [8] [%] | growth at 10 µM [9] [%] | growth at 10 µM [10] [%] | growth at 10 µM [11] [%] | growth at 10 µM [12] [%] | growth at 10 µM [13] [%] | growth at 10 µM [14] [%] | growth at 10 µM [15] [%] | growth at 10 µM [16] [%] | growth at 10 µM [17] [%] | growth at 10 µM [18] [%] | growth at 10 µM [19] [%] | growth at 10 µM [20] [%] | further results
1 | COC(=O)CNCC(=O)Nc1cccc2c1C(=O)c1c(NC(=O)CNCC(=O)OC)cccc1C2=O | 37.4 | 108 | 95.2 | 96.8 | 102 | 96.4 | 96.3 | 109 | 83.8 | 89.9 | 87.7 | 96.3 | 103 | 83.8 | 113 | 107 | 127 | 97.2 | 91.9 | 93.7 | inhibition of growth at 10 µM [21]: 31.4%
2 | CCN(CC)CC(=O)Nc1cccc2c1C(=O)c1c(NC(=O)CN(CC)CC)cccc1C2=O | 68.5 | 88.3 | 97.1 | 88 | 114 | 84.2 | 101 | 104 | 86.6 | 161 | 91.3 | 91.2 | 86.4 | 88.3 | 98.6 | 84 | 117 | 88.9 | 91.7 | 100 | growth at 10 µM [22]: 88.5%
